These results are taken from ChEMBL document CHEMBL5356993, “Novel pyrazolo[3,4-d]pyrimidine derivatives: design, synthesis, anticancer evaluation, VEGFR-2 inhibition, and antiangiogenic activity” (RSC Med Chem, 2023).

One assay has as its system SF-295. The assay can be described thus: Antiproliferative activity against human SF-295 cells assessed as cell growth inhibition at 10 uM incubated for 48 hrs by SRB assay relative to control. Format: functional. As to conditions: read-out: GI. In a few lines:
(§1)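 Cells plated in 96-well plates at […] cells/well and preincubated 24 h at 37 °C, 5% CO2. Time-zero plates were TCA-fixed. Compound was diluted in medium with 50 µg/mL gentamicin and cells exposed for 48 h. Adherent cells fixed with 10% final TCA; suspension cells with 16% final TCA. Plates stained with 0.4% SRB in 1% acetic acid, dye solubilized in 10 mM Trizma, absorbance read at 515 nm. Percent growth calculated against time-zero and control.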
`Cc1nc2c(cnn2-c2ccccc2)c(=O)n1-c1ccc(N2C(=O)c3ccccc3C2=O)cc1`: the inhibition of growth at 10 µM is less than 15%.

The next assay deals with A549. The assay can be described thus: Antiproliferative activity against human A549 cells assessed as cell growth inhibition at 10 uM incubated for 48 hrs by SRB assay relative to control. In kind it is functional. The conditions noted are these: read-out: GI.
As for `Cc1nc2c(cnn2-c2ccccc2)c(=O)n1-c1ccc(N2C(=O)c3ccccc3C2=O)cc1`, the inhibition of growth at 10 µM is less than 15%.

A further assay deals with SK-MEL-28. The assay can be described thus: Antiproliferative activity against human SK-MEL-28 cells assessed as cell growth inhibition at 10 uM incubated for 48 hrs by SRB assay relative to control. As to conditions: read-out: GI. In kind it is functional. The method in brief:
as §1
`Cc1nc2c(cnn2-c2ccccc2)c(=O)n1-c1ccc(N2C(=O)c3ccccc3C2=O)cc1`: the inhibition of growth at 10 µM is less than 15%.

A further assay has as its system MDA-MB-468. In words: Antiproliferative activity against human MDA-MB-468 cells assessed as cell growth inhibition at 10 uM incubated for 48 hrs by SRB assay relative to control. Format: functional. As to conditions: read-out: GI.
For `Cc1nc2c(cnn2-c2ccccc2)c(=O)n1-c1ccc(N2C(=O)c3ccccc3C2=O)cc1`, the inhibition of growth at 10 µM was less than 15%.

The subject of a further assay is CAKI-1. In words: Antiproliferative activity against human CAKI-1 cells assessed as cell growth inhibition at 10 uM incubated for 48 hrs by SRB assay relative to control. The conditions noted are these: read-out: GI. In kind it is functional.
As to `Cc1nc2c(cnn2-c2ccccc2)c(=O)n1-c1ccc(N2C(=O)c3ccccc3C2=O)cc1`, the inhibition of growth at 10 µM was less than 15%.

The test system of the next assay is BT-549. The assay can be described thus: Antiproliferative activity against human BT-549 cells assessed as cell growth inhibition at 10 uM incubated for 48 hrs by SRB assay relative to control. The conditions noted are these: read-out: GI. In kind it is functional.
For `Cc1nc2c(cnn2-c2ccccc2)c(=O)n1-c1ccc(N2C(=O)c3ccccc3C2=O)cc1`, the inhibition of growth at 10 µM was less than 15%.

A further assay relates to ACHN. In words: Antiproliferative activity against human ACHN cells assessed as cell growth inhibition at 10 uM incubated for 48 hrs by SRB assay relative to control. In kind it is functional. As to conditions: read-out: GI.
For `Cc1nc2c(cnn2-c2ccccc2)c(=O)n1-c1ccc(N2C(=O)c3ccccc3C2=O)cc1`, the inhibition of growth at 10 µM was less than 15%.

A further assay has as its system IGROV-1. The assay can be described thus: Antiproliferative activity against human IGROV-1 cells assessed as cell growth inhibition at 10 uM incubated for 48 hrs by SRB assay relative to control. As to conditions: read-out: GI. Format: functional.
Regarding `Cc1nc2c(cnn2-c2ccccc2)c(=O)n1-c1ccc(N2C(=O)c3ccccc3C2=O)cc1`, the inhibition of growth at 10 µM is less than 15%.

The subject of another assay is SK-MEL-2. The assay can be described thus: Antiproliferative activity against human SK-MEL-2 cells assessed as cell growth inhibition at 10 uM incubated for 48 hrs by SRB assay relative to control. In kind it is functional. The conditions noted are these: read-out: GI. In a few lines: as §1
In the case of `Cc1nc2c(cnn2-c2ccccc2)c(=O)n1-c1ccc(N2C(=O)c3ccccc3C2=O)cc1`, the inhibition of growth at 10 µM is less than 15%.

In a further assay the test system is Malme-3M. The assay can be described thus: Antiproliferative activity against human Malme-3M cells assessed as cell growth inhibition at 10 uM incubated for 48 hrs by SRB assay relative to control. In kind it is functional. The conditions noted are these: read-out: GI.
As for `Cc1nc2c(cnn2-c2ccccc2)c(=O)n1-c1ccc(N2C(=O)c3ccccc3C2=O)cc1`, the inhibition of growth at 10 µM is less than 15%.

The next assay relates to U-251. The assay can be described thus: Antiproliferative activity against human U-251 cells assessed as cell growth inhibition at 10 uM incubated for 48 hrs by SRB assay relative to control. The conditions noted are these: read-out: GI. In kind it is functional. The method in brief:
(§2)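 Cells pre-incubated 24 h at 37°C, 5% CO2, then exposed to compound (DMSO stock diluted in medium with 50 µg/mL gentamicin) for 48 h. Adherent cells fixed with cold TCA (final 10%, 60 min, 4°C); suspension cells fixed with 16% TCA final. Stained with 0.4% SRB in 1% acetic acid for 10 min, dye solubilized in 10 mM Trizma base, absorbance read at 515 nm. Growth calculated against time-zero and untreated control plates.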
Regarding `Cc1nc2c(cnn2-c2ccccc2)c(=O)n1-c1ccc(N2C(=O)c3ccccc3C2=O)cc1`, the inhibition of growth at 10 µM was less than 15%.

Another assay deals with Hs-578T. In words: Antiproliferative activity against human Hs-578T cells assessed as cell growth inhibition at 10 uM incubated for 48 hrs by SRB assay relative to control. In kind it is functional. The conditions noted are these: read-out: GI. The method in brief:
as §1
For the compound `Cc1nc2c(cnn2-c2ccccc2)c(=O)n1-c1ccc(N2C(=O)c3ccccc3C2=O)cc1`, the inhibition of growth at 10 µM is less than 15%.

For the next assay, the system named is RXF 393. The assay can be described thus: Antiproliferative activity against human RXF 393 cells assessed as cell growth inhibition at 10 uM incubated for 48 hrs by SRB assay relative to control. In kind it is functional. The conditions noted are these: read-out: GI. In a few lines:
as §1
`Cc1nc2c(cnn2-c2ccccc2)c(=O)n1-c1ccc(N2C(=O)c3ccccc3C2=O)cc1`: the inhibition of growth at 10 µM was less than 15%.

For a further assay, the system named is OVCAR-3. The assay can be described thus: Antiproliferative activity against human OVCAR-3 cells assessed as cell growth inhibition at 10 uM incubated for 48 hrs by SRB assay relative to control. In kind it is functional. As to conditions: read-out: GI. The method in brief: as §1
`Cc1nc2c(cnn2-c2ccccc2)c(=O)n1-c1ccc(N2C(=O)c3ccccc3C2=O)cc1`: the inhibition of growth at 10 µM is less than 15%.

For another assay, the system named is SN12C. The assay can be described thus: Antiproliferative activity against human SN12C cells assessed as cell growth inhibition at 10 uM incubated for 48 hrs by SRB assay relative to control. In kind it is functional. As to conditions: read-out: GI.
As for `Cc1nc2c(cnn2-c2ccccc2)c(=O)n1-c1ccc(N2C(=O)c3ccccc3C2=O)cc1`, the inhibition of growth at 10 µM was less than 15%.

Another assay has as its system SK-OV-3. The assay can be described thus: Antiproliferative activity against human SK-OV-3 cells assessed as cell growth inhibition at 10 uM incubated for 48 hrs by SRB assay relative to control. Format: functional. The conditions noted are these: read-out: GI. In a few lines: as §1
On to `Cc1nc2c(cnn2-c2ccccc2)c(=O)n1-c1ccc(N2C(=O)c3ccccc3C2=O)cc1`, for which the inhibition of growth at 10 µM is less than 15%.

Another assay has as its system UACC-257. The assay can be described thus: Antiproliferative activity against human UACC-257 cells assessed as cell growth inhibition at 10 uM incubated for 48 hrs by SRB assay relative to control. In kind it is functional. The conditions noted are these: read-out: GI. In a few lines:
as §2
Turning to `Cc1nc2c(cnn2-c2ccccc2)c(=O)n1-c1ccc(N2C(=O)c3ccccc3C2=O)cc1`, the inhibition of growth at 10 µM is less than 15%.
